Assay [1] addresses Glutamate receptor ionotropic, NMDA 2B (Rattus norvegicus) (UniProt Q00960). Nature of the assay: Displacement of [3H]ifenprodil from GluN2B/NMDA in Wistar rat cerebral cortex at 10 uM after 120 mins by scintillation counting. The class given is tissue-based.
In assay [2] the test system is Mus musculus. As to the kind of experiment: Anticonvulsant activity in DBA/2 mouse assessed as inhibition of audiogenic clonic seizures administered as ip, 30 mins prior to auditory stimulation measured for 60 secs. The following applies: DBA/2, ip. The class given is functional. In short, it runs like this: (§1)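 Seizure ED50 values, in μmol/kg, were computed by the Litchfield and Wilcoxon method. At least 32 animals went into each ED50, and 95% confidence limits are reported.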

The test system of assay [3] is Mus musculus. As to the kind of experiment: Anticonvulsant activity in DBA/2 mouse assessed as inhibition of audiogenic tonic seizures administered as ip, 30 mins prior to auditory stimulation measured for 60 secs. In kind it is functional. The following applies: DBA/2, ip. In short, it runs like this: as §1
In assay [4] the target is Glutamate receptor ionotropic, NMDA 2B (Rattus norvegicus, UniProt Q00960). Nature of the assay: Displacement of [3H]ifenprodil from GluN2B/NMDA in Wistar rat cerebral cortex after 120 mins by scintillation counting. In kind it is tissue-based.
Glutamate receptor ionotropic, NMDA 2B, sequence (Q00960 whole entry): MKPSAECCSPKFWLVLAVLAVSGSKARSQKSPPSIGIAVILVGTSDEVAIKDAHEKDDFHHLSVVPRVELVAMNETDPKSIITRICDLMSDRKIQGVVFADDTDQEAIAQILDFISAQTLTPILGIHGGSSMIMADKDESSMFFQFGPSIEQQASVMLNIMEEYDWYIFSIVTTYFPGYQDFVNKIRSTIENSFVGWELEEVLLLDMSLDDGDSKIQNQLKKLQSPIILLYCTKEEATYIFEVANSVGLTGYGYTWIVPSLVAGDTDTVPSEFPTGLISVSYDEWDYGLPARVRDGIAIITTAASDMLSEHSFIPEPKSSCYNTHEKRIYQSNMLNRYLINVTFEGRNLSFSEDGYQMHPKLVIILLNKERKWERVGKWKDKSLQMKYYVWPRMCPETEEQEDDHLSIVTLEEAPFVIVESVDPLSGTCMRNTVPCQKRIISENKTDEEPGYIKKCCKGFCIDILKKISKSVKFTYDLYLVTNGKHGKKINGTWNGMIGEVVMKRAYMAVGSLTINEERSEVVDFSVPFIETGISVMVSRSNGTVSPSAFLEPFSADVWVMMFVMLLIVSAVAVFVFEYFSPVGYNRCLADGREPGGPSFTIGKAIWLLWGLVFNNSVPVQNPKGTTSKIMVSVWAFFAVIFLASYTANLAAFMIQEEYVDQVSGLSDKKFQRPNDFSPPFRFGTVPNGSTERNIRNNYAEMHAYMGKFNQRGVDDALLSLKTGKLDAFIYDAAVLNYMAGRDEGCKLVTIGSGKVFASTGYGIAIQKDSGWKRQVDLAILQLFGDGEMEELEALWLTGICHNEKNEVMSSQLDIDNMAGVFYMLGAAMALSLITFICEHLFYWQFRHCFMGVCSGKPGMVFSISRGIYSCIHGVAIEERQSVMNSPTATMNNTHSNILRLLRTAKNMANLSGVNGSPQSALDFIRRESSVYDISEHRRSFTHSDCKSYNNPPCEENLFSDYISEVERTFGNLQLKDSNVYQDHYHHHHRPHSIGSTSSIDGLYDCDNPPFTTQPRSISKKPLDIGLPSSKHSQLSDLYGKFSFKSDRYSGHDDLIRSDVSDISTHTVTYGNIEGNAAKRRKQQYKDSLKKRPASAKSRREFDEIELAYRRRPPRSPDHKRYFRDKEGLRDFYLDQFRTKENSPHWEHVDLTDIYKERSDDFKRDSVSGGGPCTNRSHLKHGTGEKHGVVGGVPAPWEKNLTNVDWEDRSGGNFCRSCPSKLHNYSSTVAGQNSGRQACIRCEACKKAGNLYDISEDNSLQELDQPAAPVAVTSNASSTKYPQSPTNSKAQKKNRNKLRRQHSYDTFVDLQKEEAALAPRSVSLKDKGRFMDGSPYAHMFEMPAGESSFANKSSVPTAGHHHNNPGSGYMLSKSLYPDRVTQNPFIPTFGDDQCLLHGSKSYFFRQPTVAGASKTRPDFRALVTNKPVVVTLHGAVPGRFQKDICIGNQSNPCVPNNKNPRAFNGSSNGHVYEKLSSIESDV
Assay [5] concerns the target Sigma non-opioid intracellular receptor 1 (Cavia porcellus, UniProt Q60492). As to the kind of experiment: Displacement of [3H](+)pentazocine from sigma 1 receptor in guinea pig brain membrane after 150 mins by liquid scintillation counting. In kind it is cell membranes.
In assay [6] the target is Glutamate receptor ionotropic, NMDA 2B (Mus musculus) (UniProt Q01097). As to the kind of experiment: Antagonist activity at GluN2B/NMDA in FVB mouse CA1 pyramidal neurons assessed as reduction in NMDA-mediated inward current at 10 uM measured for 5 mins by whole-cell patch clamp assay in presence of glycine and tetrodotoxin. The class given is functional, cell-based. The settings on record: Pyramidal neuron.
Glutamate receptor ionotropic, NMDA 2B (Mus musculus), sequence (Q01097 whole entry): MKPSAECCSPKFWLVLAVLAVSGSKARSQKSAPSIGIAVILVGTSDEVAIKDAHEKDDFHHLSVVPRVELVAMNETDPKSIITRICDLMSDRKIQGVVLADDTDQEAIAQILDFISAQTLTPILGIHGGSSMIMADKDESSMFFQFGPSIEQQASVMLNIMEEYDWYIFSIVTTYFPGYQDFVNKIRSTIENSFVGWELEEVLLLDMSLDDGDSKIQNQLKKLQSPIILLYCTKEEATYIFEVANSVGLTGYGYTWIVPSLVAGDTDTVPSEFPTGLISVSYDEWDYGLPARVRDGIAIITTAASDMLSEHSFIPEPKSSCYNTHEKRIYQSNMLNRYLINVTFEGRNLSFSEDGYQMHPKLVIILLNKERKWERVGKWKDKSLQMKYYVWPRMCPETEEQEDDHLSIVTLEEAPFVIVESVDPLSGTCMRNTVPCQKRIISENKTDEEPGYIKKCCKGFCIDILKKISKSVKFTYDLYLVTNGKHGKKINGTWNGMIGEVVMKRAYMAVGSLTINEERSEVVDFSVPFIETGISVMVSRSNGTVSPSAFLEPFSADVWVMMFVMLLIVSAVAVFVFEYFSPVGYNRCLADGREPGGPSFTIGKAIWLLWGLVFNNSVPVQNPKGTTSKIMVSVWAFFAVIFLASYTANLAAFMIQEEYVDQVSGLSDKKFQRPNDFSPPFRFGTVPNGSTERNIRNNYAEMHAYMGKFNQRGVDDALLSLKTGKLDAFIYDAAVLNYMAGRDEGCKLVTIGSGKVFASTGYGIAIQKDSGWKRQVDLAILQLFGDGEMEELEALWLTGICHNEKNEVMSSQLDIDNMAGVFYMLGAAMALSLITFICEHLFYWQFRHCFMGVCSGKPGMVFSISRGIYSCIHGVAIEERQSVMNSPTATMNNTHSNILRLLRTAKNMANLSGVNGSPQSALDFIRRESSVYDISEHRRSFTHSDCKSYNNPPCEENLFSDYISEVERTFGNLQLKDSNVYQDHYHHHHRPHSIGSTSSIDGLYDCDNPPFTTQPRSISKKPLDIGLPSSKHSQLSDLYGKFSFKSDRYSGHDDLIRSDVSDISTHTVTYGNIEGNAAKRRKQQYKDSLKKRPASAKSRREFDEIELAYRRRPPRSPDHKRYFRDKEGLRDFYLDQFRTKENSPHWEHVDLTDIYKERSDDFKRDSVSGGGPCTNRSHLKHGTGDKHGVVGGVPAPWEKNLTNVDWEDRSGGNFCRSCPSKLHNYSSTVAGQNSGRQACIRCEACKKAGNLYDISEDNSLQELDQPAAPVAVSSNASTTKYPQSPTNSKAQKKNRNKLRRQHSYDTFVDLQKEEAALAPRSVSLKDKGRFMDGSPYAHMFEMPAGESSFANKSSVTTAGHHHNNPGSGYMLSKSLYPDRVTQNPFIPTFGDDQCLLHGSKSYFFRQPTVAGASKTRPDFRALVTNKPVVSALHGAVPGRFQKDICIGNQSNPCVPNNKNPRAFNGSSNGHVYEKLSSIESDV

Assay [7] in a line: Displacement of [3H]DTG from sigma 2 receptor after 120 mins by liquid scintillation counting in presence of (+)-SKF10,047.

The structures appear in SMILES notation. Active and inactive are the calls of the source. The calls are words filed in the database; no cut-off is given here. Bounds are passed on as bounds.

Sigma non-opioid intracellular receptor 1, sequence (Q60492 whole entry): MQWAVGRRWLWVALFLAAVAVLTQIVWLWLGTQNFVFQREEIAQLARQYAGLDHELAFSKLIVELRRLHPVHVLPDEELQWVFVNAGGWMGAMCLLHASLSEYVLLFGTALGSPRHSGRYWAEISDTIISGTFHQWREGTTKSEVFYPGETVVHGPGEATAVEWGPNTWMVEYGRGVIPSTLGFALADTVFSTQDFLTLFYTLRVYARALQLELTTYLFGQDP
Glutamate receptor ionotropic, NMDA 2B (Rattus norvegicus), sequence (Q00960 27-1482 limits assumed): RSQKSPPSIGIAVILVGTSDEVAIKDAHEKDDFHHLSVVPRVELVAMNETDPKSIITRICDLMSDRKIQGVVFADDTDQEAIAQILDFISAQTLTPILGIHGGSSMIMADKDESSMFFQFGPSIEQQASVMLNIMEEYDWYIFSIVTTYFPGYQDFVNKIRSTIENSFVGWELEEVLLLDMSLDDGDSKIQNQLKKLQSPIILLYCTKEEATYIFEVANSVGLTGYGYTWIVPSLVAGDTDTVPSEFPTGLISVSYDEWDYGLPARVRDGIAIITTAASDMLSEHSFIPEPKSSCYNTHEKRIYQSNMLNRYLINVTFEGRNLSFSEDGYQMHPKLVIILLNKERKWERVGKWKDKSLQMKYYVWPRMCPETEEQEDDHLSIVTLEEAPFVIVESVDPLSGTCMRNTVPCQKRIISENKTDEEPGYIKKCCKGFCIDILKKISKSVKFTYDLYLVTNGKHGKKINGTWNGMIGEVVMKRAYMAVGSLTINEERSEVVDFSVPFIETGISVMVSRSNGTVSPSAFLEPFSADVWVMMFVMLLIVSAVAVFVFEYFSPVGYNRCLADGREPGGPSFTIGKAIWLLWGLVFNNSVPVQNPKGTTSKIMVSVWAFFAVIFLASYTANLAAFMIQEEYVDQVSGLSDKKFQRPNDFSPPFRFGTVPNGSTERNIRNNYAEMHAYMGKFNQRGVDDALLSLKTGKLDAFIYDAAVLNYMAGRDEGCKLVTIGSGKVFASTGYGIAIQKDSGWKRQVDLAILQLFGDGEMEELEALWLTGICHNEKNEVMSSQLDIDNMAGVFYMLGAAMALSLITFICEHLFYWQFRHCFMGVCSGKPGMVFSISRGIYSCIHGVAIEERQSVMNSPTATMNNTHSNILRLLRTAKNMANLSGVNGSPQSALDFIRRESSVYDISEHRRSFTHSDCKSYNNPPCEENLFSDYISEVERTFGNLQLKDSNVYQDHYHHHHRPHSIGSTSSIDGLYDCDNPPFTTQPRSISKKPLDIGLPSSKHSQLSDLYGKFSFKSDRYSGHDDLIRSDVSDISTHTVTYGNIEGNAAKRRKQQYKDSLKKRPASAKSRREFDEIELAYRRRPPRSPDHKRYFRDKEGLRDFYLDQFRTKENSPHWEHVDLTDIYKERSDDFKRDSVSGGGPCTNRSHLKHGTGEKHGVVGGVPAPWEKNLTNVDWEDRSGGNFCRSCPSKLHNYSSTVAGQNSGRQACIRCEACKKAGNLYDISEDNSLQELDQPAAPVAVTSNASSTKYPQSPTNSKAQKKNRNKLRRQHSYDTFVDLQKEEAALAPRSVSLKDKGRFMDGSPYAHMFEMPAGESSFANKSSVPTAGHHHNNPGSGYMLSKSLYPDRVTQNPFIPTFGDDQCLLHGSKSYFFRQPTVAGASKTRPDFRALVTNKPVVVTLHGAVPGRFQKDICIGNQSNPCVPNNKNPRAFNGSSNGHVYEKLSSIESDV

In assay [1], `O=C(C(=O)N1CCC(Cc2ccccc2)CC1)c1c[nH]c2cccc(O)c12` yielded an Activity of 24%. The ED50 is 52.1 µmol/kg with Mus musculus [2] and 28.9 µmol/kg in the assay with Mus musculus [3].

On to `COc1ccc2c(C(=O)CN3CCC(Cc4ccccc4)CC3)c[nH]c2c1`, for which the Activity in assay [1] was 4%. The ED50 with Mus musculus [2] was determined as 67.8 µmol/kg; in the assay on Mus musculus [3] it was 30.1 µmol/kg.

`COc1cccc2c(C(=O)C(=O)N3CCC(Cc4ccccc4)CC3)c[nH]c12` showed an Activity in assay [1] of 33%. Further, the median effective dose (ED50) in the assay with Mus musculus [2] stood at 51.4 µmol/kg; in the assay on Mus musculus [3] it was 27.4 µmol/kg.

Take `O=C(C(=O)N1CCC(Cc2ccccc2)CC1)c1c[nH]c2cc(O)ccc12`: the Activity in assay [1] was 92%. In addition, the IC50 in assay [4] was found to be 22 nM. Further, the ED50 in the assay on Mus musculus [2] amounted to 84.4 µmol/kg; in the assay with Mus musculus [3] it was 38.9 µmol/kg. The compound also yielded a Ki in assay [5] of over 1000 nM.

In the case of `COc1ccc2[nH]cc(C(=O)CN3CCN(Cc4ccccc4)CC3)c2c1`, the ED50 is 98.7 µmol/kg in the assay with Mus musculus [2] and 63.8 µmol/kg in the assay with Mus musculus [3].

`COc1ccc2[nH]cc(C(=O)C(=O)N3CCC(Cc4ccccc4)CC3)c2c1` came in with an Activity in assay [1] of 9%.

In the case of `O=C(CN1CCC(Cc2ccccc2)CC1)c1c[nH]c2ccc(O)cc12`, the result in assay [6] was Active. Further, the Ki in assay [5] was over 1000 nM; in assay [7] it was 76.5 nM.

Take `COc1ccc2c(C(=O)C(=O)N3CCC(Cc4ccccc4)CC3)c[nH]c2c1`: the ED50 in the assay with Mus musculus [2] is 11.9 µmol/kg; in the assay on Mus musculus [3], 4.68 µmol/kg.

Turning to `O=C(CN1CCC(Cc2ccccc2)CC1)c1c[nH]c2cc(O)ccc12`, the Activity in assay [1] is 92%. In assay [4], this compound had a concentration for half-maximal inhibition (IC50) of 17 nM. The outcome in assay [6] was inactive. Further, the results for the ED50 in the assay with Mus musculus [2] and in the assay on Mus musculus [3] were 95.4 µmol/kg and 53.7 µmol/kg, respectively. The figures for the Ki in assay [5] and in assay [7] were over 1000 nM and 43 nM, respectively.

In assay [1], `O=C(CN1CCN(Cc2ccccc2)CC1)c1c[nH]c2ccc(O)cc12` registered an Activity of 27%. Moreover, the ED50 was over 100 µmol/kg with Mus musculus [2] and 44.9 µmol/kg with Mus musculus [3]. Also, the Ki in assay [5] turned out to be 437 nM; in assay [7] it was 557 nM.

As to `COc1cccc2[nH]cc(C(=O)CN3CCC(Cc4ccccc4)CC3)c12`, in assay [1], the Activity turned out to be 82%. In assay [4], this compound had an IC50 of 324 nM. Besides, the median effective dose (ED50) in the assay on Mus musculus [2] was 32.7 µmol/kg; with Mus musculus [3], 16.2 µmol/kg.

In turn, `COc1ccc2[nH]cc(C(=O)CN3CCC(Cc4ccccc4)CC3)c2c1` came in with an Activity in assay [1] of 86%.

For the compound `O=C(C(=O)N1CCC(Cc2ccccc2)CC1)c1c[nH]c2ccc(O)cc12`, the Ki in assay [5] was over 1000 nM.

In assay [1], `COc1cccc2[nH]cc(C(=O)C(=O)N3CCC(Cc4ccccc4)CC3)c12` registered an Activity of 14%. Further, the median effective dose (ED50) was over 100 µmol/kg with Mus musculus [2] and 76.7 µmol/kg in the assay with Mus musculus [3].

With `O=C(CN1CCC(Cc2ccccc2)CC1)c1c[nH]c2cccc(O)c12`, the Activity in assay [1] amounted to 77%. The IC50 in assay [4] came out at 6640 nM. Also, the ED50 in the assay on Mus musculus [2] was 68.1 µmol/kg; with Mus musculus [3], 13.7 µmol/kg.

Compound `O=C(CN1CCN(Cc2ccccc2)CC1)c1c[nH]c2ccccc12` registered an Activity in assay [1] of 14%.

In assay [1], `COc1cccc2c(C(=O)CN3CCC(Cc4ccccc4)CC3)c[nH]c12` came in with an Activity of 62%. This compound came in with an IC50 in assay [4] of 2910 nM. Moreover, the ED50 in the assay on Mus musculus [2] was 80.3 µmol/kg; in the assay on Mus musculus [3], 35.8 µmol/kg.

In turn, `O=C(CN1CCC(Cc2ccccc2)CC1)c1c[nH]c2c(O)cccc12` displayed an Activity in assay [1] of 72%. Moreover, in assay [4], the IC50 is 7140 nM. Moreover, the ED50 in the assay with Mus musculus [2] was over 100 µmol/kg; in the assay on Mus musculus [3], 53.8 µmol/kg.

Compound `O=C(C(=O)N1CCC(Cc2ccccc2)CC1)c1c[nH]c2c(O)cccc12` yielded an Activity in assay [1] of 79%. Besides, in assay [4], the IC50 was found to be 1990 nM. Besides, the results for the ED50 with Mus musculus [2] and in the assay with Mus musculus [3] were 80.5 µmol/kg and 36.2 µmol/kg, respectively.

Source of the values: ChEMBL document CHEMBL1938374, “Synthesis and biological characterization of 3-substituted-1H-indoles as ligands of GluN2B-containing N-methyl-D-aspartate receptors” (J Med Chem, 2011).
